Hits are enriched below; roughly 2.2% of the tested compounds scored in any of these assays.
IEC-6 tox = counter-screen for KLF5 inhibitors: cytotoxicity in IEC-6 cells | inhibition, % at 5 µM | IEC-6 cytotoxicity, luminescence viability | AID 1825 | hit rate 0.78% among 290,000; in the data active = inhibition above about 22%
APP transl inh = APP translation inhibition; hit rate 0.82% among 190,000; SH-SY5Y APP 5'UTR-luciferase reporter, luminescence; AID 1285; inhibition, % at 2 µM;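 active = inhibition above a set limit, derived from the sample mean plus 3 SD, cut at about 45% in these data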
bCat nuc transl = beta-catenin nuclear translocation modulation. HeLa beta-catenin nuclear translocation, immunofluorescence imaging. hit rate 0.3% among 190,000. nuclear translocation activity, % at 5 µM;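 active = nuclear translocation activity above 50% at 5 µM, with a well cell count of 50 or more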;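 also: per-cell ratio of nuclear to cytoplasmic median beta-catenin stain intensity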
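Test system: human HeLa cells, endogenous beta-catenin. Times: 24 h compound exposure, 37°C. Measured by: beta-catenin immunofluorescence imaging with DAPI.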
MT stabilize HCS = microtubule stabilization, imaging screen. HeLa tubulin immunostaining HCS, 24 h; share of cells brighter than vehicle mean+2SD. % tubulin-high responders, % at 10 µM. hit rate 0.83% among 200,000;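 active = plate Z-score above 3 for both tubulin-high and condensed-nucleus cell shares, with cell loss under 80%, at 10 µM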;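 also: anti alpha tubulin signal scored within the nucleus-defined area of each cell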
BaF3 parental = counter-screen for JAK2V617F inhibitors: parental Ba/F3 viability inhibitors; CellTiter-Glo ATP luminescence; inhibition, % at 5.6 µM; hit rate 1.1% among 220,000;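 active = inhibition above a per-campaign cutoff, the mean inhibition of all tested compounds plus 3 SD, cut at about 27% in these data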
Ba/F3 V617F tox = reduce viability of Ba/F3 cells dependent on JAK2V617F. Ba/F3 EpoR-JAK2V617F viability, ATP luminescence. inhibition, % at 5.6 µM. hit rate 1.1% among 220,000. AID 1446;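 active = inhibition above the campaign mean plus 3 SD over all tested compounds, cut at about 24% in these data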;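 also: cytokine-independent growth of Ba/F3 cells driven by EpoR plus mutant JAK2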
Hits are given with their value; - = inactive; . = not tested or not shown.

SMILES	IEC-6 tox	APP transl inh	bCat nuc transl	MT stabilize HCS	BaF3 parental	Ba/F3 V617F tox
O=C1CCC2S/C(=C/Nc3ccc(C(F)(F)F)cc3)C(=O)N12 (stereo not given)	-	72	-	-	-	-
COc1ccnc2c1c(=O)n(Cc1ccccc1Cl)c(=O)n2C	-	.	.	.	.	.
O=C(Cn1c(-c2ccccc2)c[n+]2ccsc12)c1ccc([N+](=O)[O-])cc1	-	-	-	-	-	-
Cc1c(NC(N)=O)c(=O)n(-c2ccccc2)n1C	-	-	-	-	80	-
COc1ccccc1OCc1nnc(SCC(=O)Nc2nnc(C3CC3)s2)n1C	-	.	.	.	.	.
COc1cc(C(=O)Oc2ccccc2/C=N/NC(=O)c2ccc(C)c(Cl)c2)cc(OC)c1OC	-	50.4	-	-	-	-
Cc1cc(C(=O)NNC(=O)Nc2ccc(Cl)cc2)no1	-	.	-	.	-	-
CCOc1ccc(NS(=O)(=O)c2cc(NC(=O)c3cccc(C)c3)ccc2Cl)cc1	-	-	-	23	-	-
O=C(Nc1cccc(S(=O)(=O)Nc2ccc(Cl)cc2)c1)c1ccc(Cl)nc1	-	-	-	-	51.5	41.5
CCOc1ccc2nc(NC(=O)c3ccc(OCC4CCCO4)cc3)sc2c1 (stereo not given)	-	-	-	-	60	56
Cc1ccc(-c2cc(C(=O)N/N=C/C(Br)=C/c3ccccc3)n[nH]2)o1	-	-	-	12	-	-
Cc1ccnc(SCC(=O)NC2CCCCCC2)n1	-	.	.	.	.	.
O=C1CC(c2cccnc2)c2cc3c(cc2N1)OCO3 (stereo not given)	-	-	-	-	-	-
Clc1ccc(C2=Nn3c(nnc3-c3n[nH]c4c3CCC4)SC2)cc1Cl	-	-	-	19	-	-
Cc1cc(=O)[nH]c(N/N=C/c2cc(C)n(CC(F)(F)F)c2C)n1	-	.	-	.	32	76
CC(C)(C)c1ccc(C(=O)N2CCCCCC2=O)cc1	-	57	-	-	-	-
CCOC(=O)c1nnn2c1nc(Nc1cccc(C(F)(F)F)c1)c1ccccc12	-	.	-	.	-	-
Cc1cccc(N(Cc2ccccc2)C(=O)c2ccccc2S(C)(=O)=O)c1	-	.	.	.	.	.
CC(=O)Cc1nsc(NC(=O)c2oc(-c3ccccc3Cl)cc2C)n1	-	-	-	-	-	-
COc1ccc(OCCn2cnc3ccccc32)cc1	-	.	.	.	.	.
COc1ccccc1NC(=O)COC(=O)/C=C/c1ccc2c(c1)OCO2	-	-	-	-	-	-
O=C1CSc2ccc(C(=O)Nc3cccc(S(=O)(=O)Nc4ccc(Br)cc4)c3)cc2N1	-	-	-	-	43.9	-
COc1ccc(NC(=S)N(CCCN2CCCC2)Cc2cccn2Cc2ccc(Cl)cc2)cc1Cl	-	-	-	59.7	-	-
Cc1ccccc1-n1ncc2c1CC(C)(C)CC2NC(=O)CCC(F)(F)F (stereo not given)	-	.	.	.	.	.
O=C(CCCc1ccccc1)Nc1ccnn1C1CCN(Cc2ccc(CO)o2)CC1	-	.	.	.	.	.
SMILES	IEC-6 tox	APP transl inh	bCat nuc transl	MT stabilize HCS	BaF3 parental	Ba/F3 V617F tox
COc1ccccc1-c1cc(C(=O)NCCc2ccccc2)no1	-	-	.	21	-	-
CCn1c2ccccc2c2cc(/C=N/NC(=O)c3ccc(O)cc3)ccc21	-	-	52	17	-	-
O=C(NCc1ccc2c(c1)OCO2)c1cc([N+](=O)[O-])ccc1N1CCCCC1	55	79	107	16	48	63
O=C(COc1cccc2cccnc12)N/N=C1\SCC(=O)N1CCc1ccccc1	-	-	-	-	-	-
CN(Cc1ccccc1)Cc1nc2c(c(=O)n(C)c(=O)n2C)n1CCc1ccccc1	-	-	.	-	-	-
CN(C)/C=C1/OC(=O)C(C#N)=C1c1ccc(Cl)cc1	-	.	.	.	.	.
CCOc1ccc(/C=N/NC(=O)c2[nH]ncc2Br)c(O)c1	28.8	-	-	-	-	-
O=C(CCSc1nc2ccccc2s1)N/N=C/c1c(O)ccc2ccccc12	-	52.5	-	20.6	-	-
CCOc1ccc(-c2cc(CCCC(=O)NCCCOC)no2)cc1	-	49	-	-	-	-
CC1(C)N=C(N)NC(Nc2ccc(Br)cc2)=N1	-	-	-	-	35	-
COc1ccc(-c2cc(-c3cccs3)nc(OC)c2C#N)cc1OC	-	-	50.4	9.6	-	-
Cc1ccc(NNC(=O)c2cc(C)on2)c(C)c1	-	.	-	.	-	-
Cc1ccc(N/C(N)=N/c2nc3c(c(=O)[nH]2)CCCC3)c(C)c1	-	-	-	20.2	-	-
CSc1cccc(NC(=O)Nc2nc3c(C)cccc3s2)c1	-	.	-	.	-	-
O=C(NCCCNC(=O)c1ccco1)c1ccc(F)cc1	-	.	.	.	.	.
CC(C)=CCC/C(C)=C/CCC(C)NCCN1CCNCC1 (stereo not given)	34	-	-	-	-	-
Cc1ccc(C(=O)N2CCC(C(=O)c3c(C)cc(C)cc3C)CC2)cc1	-	.	.	.	.	.
COC(=O)Nc1nc(C)c(C(=O)c2ccccc2)s1	-	-	56	-	-	-
O=C(O)C1CCC(=O)N1C(=O)OCc1ccccc1 (stereo not given)	-	.	-	.	-	-
CCOC(=O)COc1ccc(S(=O)(=O)Nc2cccc(SC)c2)cc1	-	69	-	-	-	-
CCN(C(=O)COC(=O)c1[nH]c(=O)[nH]c(=O)c1N)c1ccccc1	-	-	-	-	-	-
CC(C)n1cc(/C=C2/NC(=O)N(c3cccc(Cl)c3)C2=O)c2ccccc21	-	-	-	-	-	-
Cc1nc(NC(C)c2ccccc2)c2oc3ccccc3c2n1 (stereo not given)	-	-	-	-	35	-
CCOc1ccc2nc(N(CCN(CC)CC)C(=O)/C=C/c3cccs3)sc2c1	-	.	.	.	.	.
O=C1c2cccc3c([N+](=O)[O-])ccc(c23)C(=O)N1c1nccs1	-	80.8	-	-	31.5	38.6
CC1=NN(c2ccc(C)c(C)c2)C(=O)/C1=C\C=C\c1ccc([N+](=O)[O-])o1	-	94.8	-	-	-	-
CC(C)CCNC(=O)c1cc(-c2ccncc2)nc2ccc(S(=O)(=O)N3CCOCC3)cc12	-	-	-	17	-	-
O=C(CCc1nc2ccccc2c(=O)[nH]1)N1CCN(S(=O)(=O)c2cccc(F)c2)CC1	-	.	.	.	.	.
COc1ccc(NC(=O)c2cc(C)no2)cc1Cl	-	.	.	.	.	.

Screening results: PubChem, several laboratories
